In ChEMBL document CHEMBL2417469, “Synthesis of novel analogs of 2-pyrazoline obtained from [(7-chloroquinolin-4-yl)amino]chalcones and hydrazine as potential antitumor and antimalarial agents” (Eur J Med Chem, 2013):

Experiments:
Type in all cases: functional
Plasmodium falciparum = assay: Antimalarial activity against Plasmodium falciparum NF54 infected in human serum at 20 ug/ml after 48 hrs by fluorometric method
Summary of the method: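 Asynchronous P. falciparum NF54 at 1.5–2% parasitemia, 5% hematocrit in RPMI with 10% human serum, exposed 48 h at 37 °C under 90% N2/5% CO2/5% O2 at the stated concentration; parasite DNA stained with ethidium bromide after proteinase K lysis; viability % = (Flu treated − medium)/(Flu untreated − medium) ×100; triplicate.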

MDA-MB-231 = assay: Cytotoxicity against human MDA-MB-231 cells after 48 hrs by SRB assay; conditions: MDA-MB-231, 48 h
Summary of the method: (§1)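 NCI 60-cell-line screen. Cells preincubated 24 h at 37 °C, 5% CO2; time-zero plates TCA-fixed. Compounds dissolved in DMSO and tested at five concentrations (100, 10, 1.0, 0.1, 0.01 µM) for 48 h continuous exposure. Adherent cells fixed with cold TCA (10% final), then SRB stained; absorbance at 515 nm. GI50, TGI and LC50 calculated from growth relative to time-zero and untreated controls.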

DU-145 = assay: Cytotoxicity against human DU145 cells after 48 hrs by SRB assay; conditions: DU-145, 48 h; summary of the method: as §1
UO-31 = assay: Cytotoxicity against human UO31 cells after 48 hrs by SRB assay; conditions: UO-31, 48 h
Summary of the method: (§2)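 NCI 60-cell screen. Cells grew 24 h (37 °C, 5% CO2) before compound was added. Compounds were in DMSO and diluted in medium with gentamicin, then tested at five levels (100, 10, 1.0, 0.1, 0.01 µM) with 48 h continuous exposure. Adherent cells were fixed with TCA (10% final) and stained with 0.4% SRB, absorbance read at 515 nm. A time-zero plate was included. LC50 is the concentration giving 50% loss of protein relative to time zero.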

TK-10 = assay: Cytotoxicity against human TK10 cells after 48 hrs by SRB assay; conditions: TK-10, 48 h; summary of the method: as §2
RXF 393 = assay: Cytotoxicity against human RXF393 cells after 48 hrs by SRB assay; conditions: RXF 393, 48 h; summary of the method: as §1
A498 = assay: Cytotoxicity against human A498 cells after 48 hrs by SRB assay; conditions: A498, 48 h; for CC50: read-out: LC50 (the source's name); summary of the method: as §1
OVCAR-5 = assay: Cytotoxicity against human OVCAR5 cells after 48 hrs by SRB assay; conditions: OVCAR-5, 48 h; summary of the method: as §1
OVCAR-4 = assay: Cytotoxicity against human OVCAR4 cells after 48 hrs by SRB assay; conditions: OVCAR-4, 48 h; summary of the method: as §1
IGROV-1 = assay: Cytotoxicity against human IGROV1 cells after 48 hrs by SRB assay; conditions: IGROV-1, 48 h; summary of the method: as §1
UACC-257 = assay: Cytotoxicity against human UACC257 cells after 48 hrs by SRB assay; conditions: UACC-257, 48 h; summary of the method: as §2
U-251 = assay: Cytotoxicity against human U251 cells after 48 hrs by SRB assay; conditions: U-251, 48 h; for CC50: read-out: LC50 (the source's name); summary of the method: as §2
SNB-75 = assay: Cytotoxicity against human SNB75 cells after 48 hrs by SRB assay; conditions: SNB-75, 48 h; summary of the method: as §2
SF-539 = assay: Cytotoxicity against human SF539 cells after 48 hrs by SRB assay; conditions: SF-539, 48 h; for CC50: read-out: LC50 (the source's name); summary of the method: as §1
SNB-19 = assay: Cytotoxicity against human SNB19 cells after 48 hrs by SRB assay; conditions: SNB-19, 48 h; summary of the method: as §2
SF-295 = assay: Cytotoxicity against human SF295 cells after 48 hrs by SRB assay; conditions: SF-295, 48 h; summary of the method: as §1
SW-620 = assay: Cytotoxicity against human SW620 cells after 48 hrs by SRB assay; conditions: SW-620, 48 h; summary of the method: as §2
SF-268 = assay: Cytotoxicity against human SF268 cells after 48 hrs by SRB assay; conditions: SF-268, 48 h; summary of the method: as §1
HCC 2998 = assay: Cytotoxicity against human HCC2998 cells after 48 hrs by SRB assay; conditions: HCC 2998, 48 h; summary of the method: as §1
NCI-H226 = assay: Cytotoxicity against human NCI-H226 cells after 48 hrs by SRB assay; conditions: NCI-H226, 48 h; summary of the method: as §1
[1] = Cytotoxicity against human EKVX cells after 48 hrs by SRB assay; summary of the method: as §1
MOLT-4 = assay: Cytotoxicity against human MOLT4 cells after 48 hrs by SRB assay; conditions: MOLT-4, 48 h; summary of the method: as §1

With `COc1ccc(C2CC(c3ccc(Nc4ccnc5cc(Cl)ccc45)cc3)=NN2C=O)cc1` (configuration not stated) the inhibition at 20 µg/mL (Plasmodium falciparum) was 0%, the GI50 (MDA-MB-231) was 20.1 µM and the LC50 (concentration killing 50% of cells present at time zero) (MDA-MB-231) was greater than 100 µM. For the same compound, the GI50 (DU-145) was 38 µM, the LC50 (concentration killing 50% of cells) (DU-145) was greater than 100 µM and the GI50 (UO-31) was 19.7 µM. For the same compound, the LC50 (UO-31) was greater than 100 µM, the GI50 (TK-10) was 20.9 µM and the LC50 (concentration giving 50% cell loss vs time zero) (TK-10) was greater than 100 µM. The GI50 (RXF 393) was 11.6 µM, the LC50 (concentration killing 50% of cells) (RXF 393) was greater than 100 µM and the GI50 (A498) was greater than 100 µM. For the same compound, the CC50 (A498) was greater than 100 µM, the GI50 (OVCAR-5) was greater than 100 µM and the LC50 (OVCAR-5) was greater than 100 µM. It also gave a GI50 (OVCAR-4) of 13.4 µM, an LC50 (OVCAR-4) greater than 100 µM and a GI50 (IGROV-1) of 43.1 µM. For the same compound, the LC50 (concentration killing 50% of cells relative to time zero) (IGROV-1) was greater than 100 µM, the GI50 (UACC-257) was 4.39 µM and the LC50 (UACC-257) was greater than 100 µM. For the same compound, the GI50 (U-251) was 1500 nM, the CC50 (U-251) was greater than 100 µM and the GI50 (SNB-75) was greater than 100 µM. It also gave an LC50 (50% net cell kill) (SNB-75) greater than 100 µM, a GI50 (SF-539) greater than 100 µM and a CC50 (SF-539) greater than 100 µM. The GI50 (SNB-19) was 5.65 µM, the LC50 (SNB-19) was greater than 100 µM and the GI50 (SF-295) was 24.8 µM. The LC50 (SF-295) was greater than 100 µM, the GI50 (SW-620) was 35.8 µM and the LC50 (SW-620) was greater than 100 µM. It also gave a GI50 (SF-268) greater than 100 µM, an LC50 (SF-268) greater than 100 µM and a GI50 (HCC 2998) of 18.1 µM. It also gave an LC50 (HCC 2998) greater than 100 µM, a GI50 (NCI-H226) greater than 100 µM and an LC50 (50% lethal concentration) (NCI-H226) greater than 100 µM. It also gave a GI50 [1] greater than 100 µM, an LC50 [1] greater than 100 µM and a GI50 (MOLT-4) of 2.54 µM. For the same compound, the LC50 (MOLT-4) was greater than 100 µM.
For `COc1cc(C2CC(c3ccc(Nc4ccnc5cc(Cl)ccc45)cc3)=NN2C=O)cc(OC)c1OC` (configuration not stated), the inhibition at 20 µg/mL (Plasmodium falciparum) was 5.8%, the GI50 (MDA-MB-231) was 4.39 µM and the LC50 (concentration killing 50% of cells present at time zero) (MDA-MB-231) was greater than 100 µM. For the same compound, the GI50 (DU-145) was 6.63 µM, the LC50 (concentration killing 50% of cells) (DU-145) was greater than 100 µM and the GI50 (UO-31) was 4.96 µM. It also gave an LC50 (UO-31) of 67.5 µM, a GI50 (TK-10) of 3.09 µM and an LC50 (concentration giving 50% cell loss vs time zero) (TK-10) of 38.6 µM. The GI50 (RXF 393) was 2.22 µM, the LC50 (concentration killing 50% of cells) (RXF 393) was greater than 100 µM and the GI50 (A498) was 15.3 µM. It also gave a CC50 (A498) greater than 100 µM, a GI50 (OVCAR-5) of 69.2 µM and an LC50 (OVCAR-5) greater than 100 µM. For the same compound, the GI50 (OVCAR-4) was 3.19 µM, the LC50 (OVCAR-4) was greater than 100 µM and the GI50 (IGROV-1) was 22.3 µM. The LC50 (concentration killing 50% of cells relative to time zero) (IGROV-1) was greater than 100 µM, the GI50 (UACC-257) was 2.84 µM and the LC50 (UACC-257) was 55.4 µM. The GI50 (U-251) was 2060 nM, the CC50 (U-251) was 19.4 µM and the GI50 (SNB-75) was 5.19 µM. For the same compound, the LC50 (50% net cell kill) (SNB-75) was greater than 100 µM, the GI50 (SF-539) was 2.75 µM and the CC50 (SF-539) was 37.6 µM. For the same compound, the GI50 (SNB-19) was 18.2 µM, the LC50 (SNB-19) was greater than 100 µM and the GI50 (SF-295) was 5.63 µM. It also gave an LC50 (SF-295) greater than 100 µM, a GI50 (SW-620) of 3.49 µM and an LC50 (SW-620) greater than 100 µM. The GI50 (SF-268) was 28 µM, the LC50 (SF-268) was greater than 100 µM and the GI50 (HCC 2998) was 5.52 µM. It also gave an LC50 (HCC 2998) greater than 100 µM, a GI50 (NCI-H226) of 34.5 µM and an LC50 (50% lethal concentration) (NCI-H226) greater than 100 µM. For the same compound, the GI50 [1] was 11.7 µM, the LC50 [1] was greater than 100 µM and the GI50 (MOLT-4) was 3.36 µM. For the same compound, the LC50 (MOLT-4) was greater than 100 µM.
`Cc1ccc(C2CC(c3ccc(Nc4ccnc5cc(Cl)ccc45)cc3)=NN2C=O)cc1` (configuration not stated) gave an inhibition at 20 µg/mL (Plasmodium falciparum) of 0%, a GI50 (MDA-MB-231) of 6.09 µM and an LC50 (concentration killing 50% of cells present at time zero) (MDA-MB-231) greater than 100 µM. The GI50 (DU-145) was greater than 100 µM, the LC50 (concentration killing 50% of cells) (DU-145) was greater than 100 µM and the GI50 (UO-31) was 5.49 µM. It also gave an LC50 (UO-31) greater than 100 µM, a GI50 (TK-10) greater than 100 µM and an LC50 (concentration giving 50% cell loss vs time zero) (TK-10) greater than 100 µM. It also gave a GI50 (RXF 393) of 4.89 µM, an LC50 (concentration killing 50% of cells) (RXF 393) greater than 100 µM and a CC50 (A498) greater than 100 µM. The GI50 (OVCAR-5) was greater than 100 µM, the LC50 (OVCAR-5) was greater than 100 µM and the GI50 (OVCAR-4) was 5.15 µM. For the same compound, the LC50 (OVCAR-4) was greater than 100 µM, the GI50 (IGROV-1) was 26.6 µM and the LC50 (concentration killing 50% of cells relative to time zero) (IGROV-1) was greater than 100 µM. It also gave a GI50 (UACC-257) greater than 100 µM, an LC50 (UACC-257) greater than 100 µM and a GI50 (U-251) greater than 100000 nM. The CC50 (U-251) was greater than 100 µM, the GI50 (SNB-75) was greater than 100 µM and the LC50 (50% net cell kill) (SNB-75) was greater than 100 µM. The GI50 (SF-539) was greater than 100 µM, the CC50 (SF-539) was greater than 100 µM and the GI50 (SNB-19) was greater than 100 µM. It also gave an LC50 (SNB-19) greater than 100 µM, a GI50 (SF-295) of 4 µM and an LC50 (SF-295) greater than 100 µM. The GI50 (SW-620) was greater than 100 µM, the LC50 (SW-620) was greater than 100 µM and the GI50 (SF-268) was 8.61 µM. For the same compound, the LC50 (SF-268) was greater than 100 µM, the GI50 (HCC 2998) was 7.44 µM and the LC50 (HCC 2998) was greater than 100 µM. For the same compound, the GI50 (NCI-H226) was greater than 100 µM, the LC50 (50% lethal concentration) (NCI-H226) was greater than 100 µM and the LC50 [1] was greater than 100 µM. For the same compound, the GI50 (MOLT-4) was 5.13 µM and the LC50 (MOLT-4) was greater than 100 µM.
